Experimental data as given in ChEMBL document CHEMBL3875208, “2-Oxoamides based on dipeptides as selective calcium-independent phospholipase A2 inhibitors” (Bioorg Med Chem, 2017).

Tests used:
[1] = tested on: Phospholipase A2 group VI, Homo sapiens; test: Inhibition of human calcium-independent group-6A iPLA2 using Triton-X-100/PAPC/arachidonyl-1-14C PAPC substrate mixed micelles at 0.091 mole_fraction by modified dole assay relative to control
[2] = target: T1, Phospholipase A2 group V (Homo sapiens) (UniProt P39877); test: Inhibition of human group-5 sPLA2 using Triton-X-100/PAPC/arachidonyl-1-14C PAPC substrate mixed micelles at 0.091 mole_fraction by modified dole assay relative to control
T1 sequence (whole entry): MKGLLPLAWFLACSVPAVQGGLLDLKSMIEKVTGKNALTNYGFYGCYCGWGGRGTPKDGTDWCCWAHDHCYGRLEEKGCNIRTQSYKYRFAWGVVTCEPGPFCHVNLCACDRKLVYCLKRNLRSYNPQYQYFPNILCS

[3] = target: T2, Cytosolic phospholipase A2 (Homo sapiens) (UniProt P47712); test: Inhibition of human group-4 cPLA2 using Triton-X-100/PAPC/arachidonyl-1-14C PAPC/PIP2 substrate mixed micelles at 0.091 mole_fraction by modified dole assay relative to control
T2 sequence (whole entry): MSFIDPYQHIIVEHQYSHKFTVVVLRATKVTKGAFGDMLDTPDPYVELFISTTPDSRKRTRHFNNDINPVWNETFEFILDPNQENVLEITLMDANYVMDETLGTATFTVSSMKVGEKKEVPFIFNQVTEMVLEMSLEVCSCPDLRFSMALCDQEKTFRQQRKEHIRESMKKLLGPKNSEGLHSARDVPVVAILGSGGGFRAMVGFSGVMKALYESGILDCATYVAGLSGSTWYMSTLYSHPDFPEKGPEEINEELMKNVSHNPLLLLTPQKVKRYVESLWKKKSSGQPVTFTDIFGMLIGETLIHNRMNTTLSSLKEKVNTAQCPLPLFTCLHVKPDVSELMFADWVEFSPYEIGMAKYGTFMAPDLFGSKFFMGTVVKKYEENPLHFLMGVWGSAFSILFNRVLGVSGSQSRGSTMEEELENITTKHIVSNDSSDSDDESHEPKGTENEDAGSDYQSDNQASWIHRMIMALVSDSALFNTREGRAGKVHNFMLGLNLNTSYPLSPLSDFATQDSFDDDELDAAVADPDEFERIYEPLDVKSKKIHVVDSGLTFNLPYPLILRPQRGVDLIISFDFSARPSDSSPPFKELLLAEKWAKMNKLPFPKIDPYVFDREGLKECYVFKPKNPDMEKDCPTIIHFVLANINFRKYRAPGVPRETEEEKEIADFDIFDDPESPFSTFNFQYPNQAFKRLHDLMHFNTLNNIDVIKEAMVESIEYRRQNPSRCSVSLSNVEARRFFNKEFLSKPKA
Method in brief: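 Buffer was 100 mM HEPES pH 7.5 with 90 μM CaCl2, 2 mM DTT and 0.1 mg/ml BSA. Activity was read by modified Dole assay with inhibitor at 0.091 mole fraction, added from a 5 mM DMSO stock, and expressed as percent inhibition.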

[4] = tested on: Phospholipase A2 group VI, Homo sapiens; test: Inhibition of human calcium-independent group-6A iPLA2 using Triton-X-100/PAPC/arachidonyl-1-14C PAPC substrate mixed micelles by modified dole assay
[5] = target: T1, Phospholipase A2 group V (Homo sapiens); test: Inhibition of human calcium-independent group-5 sPLA2 using Triton-X-100/PAPC/arachidonyl-1-14C PAPC substrate mixed micelles at 0.091 mole_fraction by modified dole assay relative to control; conditions: in the assay text read “group-5 sPLA2” for “calcium-independent group-5 sPLA2”
Method in brief: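 Human GV sPLA2 activity was measured by modified Dole assay. Inhibitor was added from a 5 mM DMSO stock to give 0.091 mole fraction in substrate, and percent inhibition was recorded.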

[6] = tested on: Phospholipase A2 group VI, Homo sapiens; test: Inhibition of human calcium-independent group-6A iPLA2 using substrate mixed micelles at 0.091 mole_fraction by modified dole assay relative to control
[7] = species on record: Homo sapiens; test: Selectivity ratio of XI50 for human group-4 cPLA2 to XI50 for human calcium-independent group-6A iPLA2

Compound | inhibition [1] [%] | inhibition [2] [%] | inhibition [3] [%] | XI50 (mole fraction) [4] | inhibition [5] [%] | XI50 (mole fraction) [6] | Selectivity ratio [7]
CCCC[C@H](NC(=O)C(=O)CCCCc1ccc(OC)cc1)C(N)=O | 66.2 |  | 29.3 |  | 31.1 |  | 
CCCC[C@H](NC(=O)C(=O)CCCCc1ccc(OC)cc1)C(=O)OC(C)(C)C | 60 |  | 85.7 |  | 60.6 |  | 
COc1ccc(CCCCC(=O)C(=O)N[C@H](C(=O)NCC(=O)OC(C)(C)C)C(C)C)cc1 | 85.7 |  | 35.4 |  | 47.1 |  | 
CCCC[C@@H](COCC(=O)OC(C)(C)C)NC(=O)C(=O)CCCCc1ccccc1 | 76 | 57.5 | 82.3 |  |  |  | 
CCCC[C@@H](COCC(=O)OC(C)(C)C)NC(=O)C(=O)CCCCc1ccc(OC)cc1 | 93.6 |  |  |  |  |  | 
CCCCC/C=C\C/C=C\C/C=C\C/C=C\CCCC(=O)C(F)(F)F |  |  |  |  |  | 0.028 | 
CC[C@H](C)[C@H](NC(=O)C(=O)CCCCc1ccc(OC)cc1)C(=O)NCC(=O)OC(C)(C)C | 81.8 |  | 57.3 |  | 48.2 |  | 
CCCC[C@@H](COCC(=O)O)NC(=O)C(=O)CCCCc1ccc(OC)cc1 | < 25 |  |  |  |  |  | 
CCCC[C@H](NC(=O)C(=O)CCCCc1ccc(OC)cc1)C(=O)N[C@@H](C)C(=O)OC(C)(C)C | 87.5 |  | 57.4 |  | 46.6 |  | 
COc1ccc(CCCCC(=O)C(=O)N[C@@H](CC(C)C)C(=O)NCCCC(=O)OC(C)(C)C)cc1 | 92.8 | < 25 | 58 |  |  |  | 
COc1ccc(CCCCC(=O)C(=O)N[C@@H](CC(C)C)C(=O)NCC(=O)OC(C)(C)C)cc1 | > 95 |  | 51.6 | 0.024 | 40.8 |  | 
CCCC[C@H](NC(=O)C(=O)CCCCc1ccc(OC)cc1)C(=O)N[C@H](C)C(=O)OC(C)(C)C | 87.1 |  | 73.4 |  | 49.9 |  | 
CCCC[C@@H](COCC(=O)OC(C)(C)C)NC(=O)C(=O)CCCCc1ccc2ccccc2c1 | 88.4 |  | 85.5 |  | 63.9 |  | 
CCCC[C@@H](COCC(=O)OCC)NC(=O)C(=O)CCCCc1ccc(OC)cc1 | 75.2 |  |  |  |  |  | 

Second part, the compound after the results:

inhibition [1] [%] | inhibition [2] [%] | inhibition [3] [%] | XI50 (mole fraction) [4] | inhibition [5] [%] | XI50 (mole fraction) [6] | Selectivity ratio [7] | Compound
> 95 | < 25 | 52.3 | 0.026 |  |  |  | CCCC[C@H](NC(=O)C(=O)CCCCc1ccc(OC)cc1)C(=O)NCC(=O)OCc1ccccc1
< 25 | < 25 | < 25 |  |  |  |  | CCCC[C@H](NC(=O)C(=O)CCCCc1ccccc1)C(=O)NCC(=O)O
66.5 | < 25 | 27.1 |  |  |  |  | CCCC[C@H](NC(=O)C(=O)CCCCc1ccc(OC)cc1)C(=O)NCC(=O)NCC(=O)OC(C)(C)C
77.1 | 54.4 | 70.5 |  |  |  |  | CCCC[C@H](NC(=O)C(=O)CCCCc1ccc2ccccc2c1)C(=O)NCC(=O)OCC
< 25 | < 25 | 43.1 |  |  |  |  | CCCC[C@H](NC(=O)C(=O)CCCCc1ccc2ccccc2c1)C(=O)NCC(=O)O
90.1 | 56.3 | 64.5 |  |  |  |  | CCCC[C@H](NC(=O)C(=O)CCCCc1ccc(OC)cc1)C(=O)NCCCCC(=O)OC(C)(C)C
89.1 |  | 57.5 |  | 44.8 |  |  | CCCC[C@H](NC(=O)C(=O)CCCCc1ccc2ccccc2c1)C(=O)NCC(=O)OC(C)(C)C
> 95 |  | 68 | 0.04 | 39.3 |  |  | CCCC[C@@H](NC(=O)C(=O)CCCCc1ccc(OC)cc1)C(=O)NCC(=O)OC(C)(C)C
> 95 | 45.3 | 40.2 | 0.012 |  |  |  | CCCC[C@H](NC(=O)C(=O)CCCCc1ccc(OC)cc1)C(=O)NCC(=O)OC(C)(C)C
91.1 |  | 46.9 |  | 43.4 |  |  | CCCC[C@H](NC(=O)C(=O)CCCCc1ccccc1)C(=O)NCC(=O)OC(C)(C)C
83.1 | 32.5 | 37.8 |  |  |  |  | CCCC[C@H](NC(=O)C(=O)CCCCc1ccc(OC)cc1)C(=O)NCCC(=O)OC(C)(C)C
78.3 |  | 47.9 |  | 27.7 |  |  | CCCC[C@H](NC(=O)C(=O)CCCCc1ccc(OC)cc1)C(=O)NCCCC(=O)OCc1ccccc1
> 95 |  | 52.6 | 0.007 | 44.8 |  | 13 | CCCC[C@H](NC(=O)C(=O)CCCCc1ccc(OC)cc1)C(=O)NCCCC(=O)OC(C)(C)C
